What was measured:
C6 [1] = test: Inhibition of [14C]anandamide uptake in C6 cells expressing AEA membrane transporter in dark at 5 uM; assay type: functional; details: Rattus norvegicus
How it was run: (§1)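 Rat C6 glioma cells preincubated with compound 8 min at 25 °C, either in the dark or under UV light (315-400 nm, 125W). Cells then washed 3× with medium containing 0.2% BSA and 2× with BSA-free medium, then given [14C]AEA for 5 min with no inhibitor present. Uptake was taken as residual [14C]AEA in the medium (CHCl3/CH3OH 2:1 extraction, scintillation counting). Nonspecific binding was measured with 100 µM AEA. Values are % inhibition, mean ± SE, N = 3 or 6.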

C6 [2] = test: Inhibition of [14C]anandamide uptake in C6 cells expressing AEA membrane transporter under UV irradiation at 5 uM; assay type: functional; details: Rattus norvegicus, C6, light or radiation study; how it was run: as §1
C6 [3] = test: Inhibition of [14C]anandamide uptake in C6 cells expressing AEA membrane transporter under UV irradiation at 10 uM; assay type: functional; details: Rattus norvegicus, C6, light or radiation study; how it was run: as §1
C6 [4] = test: Inhibition of [14C]anandamide uptake in C6 cells expressing AEA membrane transporter in dark at 10 uM; assay type: functional; details: Rattus norvegicus; how it was run: as §1
RBL-2H3 [5] = test: Inhibition of uptake of [14C]anandamide co-incubated with RBL2H3 cells expressing AEA membrane transporter; assay type: functional, cell-based; details: Rattus norvegicus
How it was run: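 RBL-2H3 cells incubated with [14C]AEA for 5 min at 37 °C with increasing compound concentrations, sometimes after a 10 min preincubation with compound. Uptake was taken as residual [14C]AEA in the medium after CHCl3/CH3OH 2:1 extraction and scintillation counting. Nonspecific binding was measured with 100 µM AEA. IC50 calculated, mean ± SE, N = 3.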

RBL-2H3 [6] = test: Inhibition of uptake of [14C]anandamide pre-incubated for 1 hr with intact RBL2H3 cells expressing AEA membrane transporter; assay type: functional, cell-based; details: Rattus norvegicus
How it was run: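 RBL-2H3 cells preincubated with compound 60 min at 25 °C under normal lab light. Cells then washed 3× with medium containing 0.2% BSA and 2× with BSA-free medium, then given [14C]AEA for 5 min without inhibitor. Uptake was taken as residual [14C]AEA in the medium (CHCl3/CH3OH 2:1 extraction, scintillation counting). IC50, N = 3.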

[7] = molecular target: T1, Fatty-acid amide hydrolase 1 (Rattus norvegicus, UniProt P97612); test: Inhibition of [14C]anandamide hydrolysis in rat brain membrane
T1 sequence (P97612 whole entry): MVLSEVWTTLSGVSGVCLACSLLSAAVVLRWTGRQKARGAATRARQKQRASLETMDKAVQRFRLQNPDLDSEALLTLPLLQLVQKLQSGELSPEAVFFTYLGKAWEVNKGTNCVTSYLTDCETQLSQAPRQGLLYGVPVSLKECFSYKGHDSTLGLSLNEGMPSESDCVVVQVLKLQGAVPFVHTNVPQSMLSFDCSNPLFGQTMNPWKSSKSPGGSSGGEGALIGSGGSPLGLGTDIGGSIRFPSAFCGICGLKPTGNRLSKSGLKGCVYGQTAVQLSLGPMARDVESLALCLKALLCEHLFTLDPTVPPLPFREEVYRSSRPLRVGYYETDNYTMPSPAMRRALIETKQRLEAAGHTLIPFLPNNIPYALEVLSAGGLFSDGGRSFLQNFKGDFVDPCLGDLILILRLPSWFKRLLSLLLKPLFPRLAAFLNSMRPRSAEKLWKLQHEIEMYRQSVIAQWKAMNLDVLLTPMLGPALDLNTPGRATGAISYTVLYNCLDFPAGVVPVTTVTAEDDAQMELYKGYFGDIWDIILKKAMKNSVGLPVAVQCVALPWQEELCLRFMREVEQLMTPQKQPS

[8] = molecular target: T1, Fatty-acid amide hydrolase 1; test: Inhibition of [14C]anandamide hydrolysis in rat brain membrane in the absence of UV irradiation; assay type: functional, cell membranes

In the case of `CCCCCCCC/C=C\CCCCCCCC(=O)N[C@H](CO)Cc1ccc(C(=O)c2ccc(O)cc2)cc1`, the inhibition at 5 µM (C6 [1]) is reported as 28.3%, the inhibition at 5 µM (C6 [2]) is reported as 68.6% and the inhibition at 10 µM (C6 [3]) is reported as 73.2%. For the same compound, the inhibition at 10 µM (C6 [4]) was 73.6% and the IC50 (RBL-2H3 [5]) was 10.1 µM.

In the case of `O=C(CCCCCCC/C=C\CCCCCCCCI)N[C@@H](CO)Cc1ccc(O)cc1`, the IC50 (RBL-2H3 [6]) is reported as greater than 25 µM and the IC50 (RBL-2H3 [5]) is reported as 14 µM.

`O=C(CCCCCCC/C=C\CCCCCCCCBr)N[C@@H](CO)Cc1ccc(O)cc1` was tested, and the IC50 (RBL-2H3 [5]) was 20.1 µM.

In the case of `CCCCCCCC/C=C\CCCCCCCC(=O)N[C@H](Cc1ccc(O)cc1)C(=O)COC(=O)c1c(Cl)cccc1Cl`, the IC50 [7] is reported as greater than 50 µM, the IC50 (RBL-2H3 [6]) is reported as greater than 25 µM and the IC50 [8] is reported as greater than 50 µM. For the same compound, the IC50 (RBL-2H3 [5]) was 7.5 µM.

`O=C(CCCCCCC/C=C\CCOC(=O)c1ccccc1)N[C@H](CO)Cc1ccc(O)cc1` gave an IC50 [7] greater than 50 µM, an IC50 [8] greater than 50 µM and an IC50 (RBL-2H3 [5]) greater than 25 µM.

In the case of `O=C(CCCCCCC/C=C\CCCCCCCCBr)N[C@H](CO)Cc1ccc(O)cc1`, the IC50 (RBL-2H3 [6]) is reported as greater than 25 µM and the IC50 (RBL-2H3 [5]) is reported as 10.2 µM.

Compound `O=C(CCCCCCC/C=C\CCCCCCCCI)N[C@H](CO)Cc1ccc(O)cc1` has an IC50 (RBL-2H3 [6]) greater than 25 µM and an IC50 (RBL-2H3 [5]) of 10.8 µM.

`CCCCCCCC/C=C\CCCCCCCC(=O)N[C@H](Cc1ccc(O)cc1)C(=O)CCl` showed an IC50 [7] greater than 50 µM, an IC50 [8] greater than 50 µM and an IC50 (RBL-2H3 [5]) greater than 25 µM.

`[N-]=[N+]=Nc1ccc(I)cc1C(=O)OCC/C=C\CCCCCCCC(=O)N[C@H](CO)Cc1ccc(O)cc1` showed an IC50 [7] greater than 50 µM, an inhibition at 10 µM (C6 [3]) of 60% and an IC50 [8] greater than 50 µM. For the same compound, the inhibition at 10 µM (C6 [4]) was 32.8% and the IC50 (RBL-2H3 [5]) was 11 µM.

Compound `CCCCCCCC/C=C\CCCCCCCC(=O)N[C@@H](Cc1ccc(O)cc1)C(=O)CI` has an IC50 [7] greater than 50 µM, an IC50 [8] greater than 50 µM and an IC50 (RBL-2H3 [5]) greater than 25 µM.

Work on `CCCCCCCC/C=C/CCCCCCCC(=O)N[C@H](CO)Cc1ccc(C(=O)c2ccccc2)cc1` yielded an IC50 (RBL-2H3 [5]) of 10 µM.

`N#CCCCCCCCC/C=C\CCCCCCCC(=O)N[C@H](CO)Cc1ccc(O)cc1` showed an IC50 (RBL-2H3 [5]) of 23.1 µM.

For `CCCCCCCC/C=C\CCCCCCCC(=O)N[C@@H](Cc1ccc(O)cc1)C(=O)COC(=O)c1c(Cl)cccc1Cl`, the IC50 [7] was greater than 50 µM, the IC50 (RBL-2H3 [6]) was greater than 25 µM and the IC50 [8] was greater than 50 µM. The IC50 (RBL-2H3 [5]) was 16.1 µM.

With `CCCCCCCC/C=C\CCCCCCCC(=O)N[C@@H](Cc1ccc(O)cc1)C(=O)CCl` the IC50 [7] was greater than 50 µM, the IC50 (RBL-2H3 [6]) was greater than 25 µM and the IC50 [8] was greater than 50 µM. It also gave an IC50 (RBL-2H3 [5]) of 10 µM.

In the case of `N#CCCCCCCCC/C=C\CCCCCCCC(=O)N[C@@H](CO)Cc1ccc(O)cc1`, the IC50 (RBL-2H3 [5]) is reported as greater than 25 µM.

`CCCCCCCC/C=C\CCCCCCCC(=O)N[C@@H](CO)Cc1ccc(C(=O)C=[N+]=[N-])cc1` gave an IC50 (RBL-2H3 [5]) greater than 25 µM.

`CCCCCCCC/C=C\CCCCCCCC(=O)N[C@H](CO)Cc1ccc(C(=O)CCl)cc1` gave an IC50 (RBL-2H3 [5]) greater than 25 µM.

`CCCCCCCC/C=C\CCCCCCCC(=O)N[C@H](CO)Cc1ccc(C(=O)c2ccccc2)cc1` was tested, and the inhibition at 5 µM (C6 [1]) was 37.5%, the inhibition at 5 µM (C6 [2]) was 30.3% and the inhibition at 10 µM (C6 [3]) was 57.2%. For the same compound, the inhibition at 10 µM (C6 [4]) was 65.8% and the IC50 (RBL-2H3 [5]) was 6 µM.

Compound `CCCCCCCC/C=C\CCCCCCCC(=O)N[C@H](Cc1ccc(O)cc1)C(=O)CI` has an IC50 [7] greater than 50 µM, an IC50 [8] greater than 50 µM and an IC50 (RBL-2H3 [5]) greater than 25 µM.

For `CCCCCCCC/C=C\CCCCCCCC(=O)N[C@H](CO)Cc1ccc(C(=O)C=[N+]=[N-])cc1`, the IC50 (RBL-2H3 [5]) was greater than 25 µM.

For `CCCCCCCC/C=C\CCCCCCCC(=O)N[C@@H](CO)Cc1ccc(C(=O)c2ccc(O)cc2)cc1`, the IC50 (RBL-2H3 [5]) was 8.1 µM.

From ChEMBL document CHEMBL1146089, “Development of the first potential covalent inhibitors of anandamide cellular uptake” (J Med Chem, 2006)
